Test results as given in ChEMBL document CHEMBL4007421, “Discovery and Preclinical Characterization of 3-((4-(4-Chlorophenyl)-7-fluoroquinoline-3-yl)sulfonyl)benzonitrile, a Novel Non-acetylenic Metabotropic Glutamate Receptor 5 (mGluR5) Negative Allosteric Modulator for Psychiatric Indications” (J Med Chem, 2017).

What was measured:
Liver [1] = experiment: Intrinsic clearance in human liver microsomes at 2.5 uM assessed per gram of liver; type: ADME, microsome
[2] = target: Metabotropic glutamate receptor 5 (Rattus norvegicus, UniProt P31424); experiment: Displacement of [3H]M-MPEP from mGluR5 in Sprague-Dawley rat cerebrocortical membranes after 60 mins
Liver [3] = experiment: Intrinsic clearance in rat liver microsomes at 2.5 uM assessed per gram of liver; type: ADME, microsome
[4] = target: Metabotropic glutamate receptor 5 (Rattus norvegicus) (UniProt P31424); experiment: Displacement of [3H]M-MPEP from rat mGluR5 expressed in rat cerebrocortical membrane at 1 uM after 60 mins relative to control; type: cell membranes
Plasma [5] = experiment: Plasma concentration in Wistar rat at 30 mg/kg, ip administered as single dose; type: ADME, organism-based; details: in vivo
Outline: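 Rats dosed i.p. at 30 mg/kg. Plasma level was taken about 45 min after dosing, at the end of the Vogel session.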

Rattus norvegicus [6] = experiment: Anxiolytic activity in po dosed Wistar rat assessed as increase in water drinking time during punished period administered as suspension by Vogel punished drinking conflict test; type: functional; details: read-out: MED
Outline: (§1)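 Vogel punished-drinking test in rats, single i.p. or p.o. dose as suspension in 5% Tween 80; plasma sampled ~45 min after i.p. or ~75 min after p.o. dosing.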

[7] = target: Metabotropic glutamate receptor 5 (Homo sapiens, UniProt P41594); experiment: Negative allosteric modulation of human mGluR5a expressed in CHO cells assessed as reduction in DHPG-induced cytosolic Ca2+ influx after 10 to 20 mins by fluo-4/AM-dye based fluorometric analysis; type: functional, cell-based
Rattus norvegicus [8] = experiment: Anxiolytic activity in ip dosed Wistar rat assessed as increase in water drinking time during punished period administered as suspension by Vogel punished drinking conflict test; type: functional; details: read-out: MED; outline: as §1
Rattus norvegicus [9] = experiment: Effect on spatial learning performance in po dosed Wistar rat measured as escape latency dosed 1 hr prior to first daily trial by Morris water maze test; type: ADME, organism-based; details: in vivo
Outline: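 Morris water maze with male Harlan-Wistar rats (190–220 g): three trials a day for 4 days, hidden 10 cm platform, video tracking; 30 mg/kg p.o. in Type IV lipid formulation 1 h before first daily trial; plasma taken after last Day 4 trial; 7–17 rats/group.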

Plasma [10] = experiment: Plasma concentration in Wistar rat at 30 mg/kg, po administered as single dose; type: ADME, organism-based; details: in vivo
Rattus norvegicus [11] = experiment: Therapeutic index, ratio of plasma concentration causing effect on spatial learning performance in po dosed Wistar rat by Morris water maze test to plasma concentration causing anxiolytic activity in Wistar rat by Vogel punished drinking conflict test
Outline: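 Index is the plasma level in rats at 30 mg/kg p.o. in the Morris water maze (sampled after the last trial on Day 4) divided by the plasma level at the Vogel minimum effective dose. Vogel plasma was sampled right after the test.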

Rattus norvegicus [12] = experiment: Therapeutic index, ratio of MED for effect on spatial learning performance in po dosed Wistar rat by Morris water maze test to MED for anxiolytic activity in Wistar rat by Vogel punished drinking conflict test
Outline: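 Index is the Morris water maze minimum effective dose (oral, given 1 h before the first daily trial, 4 days of 3 trials) divided by the Vogel punished drinking minimum effective dose.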

[13] = Plasma concentration in ip dosed Wistar rat at anxiolytic MED administered as suspension after 45 mins during Vogel punished drinking conflict test; type: ADME, organism-based
Outline: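 Vehicle was a suspension containing 5% Tween 80, given i.p. at the Vogel minimum effective dose. Plasma was sampled about 45 min after dosing, right after the Vogel punished drinking test.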

Chain of Metabotropic glutamate receptor 5 (Homo sapiens, UniProt P41594) (P41594 whole entry): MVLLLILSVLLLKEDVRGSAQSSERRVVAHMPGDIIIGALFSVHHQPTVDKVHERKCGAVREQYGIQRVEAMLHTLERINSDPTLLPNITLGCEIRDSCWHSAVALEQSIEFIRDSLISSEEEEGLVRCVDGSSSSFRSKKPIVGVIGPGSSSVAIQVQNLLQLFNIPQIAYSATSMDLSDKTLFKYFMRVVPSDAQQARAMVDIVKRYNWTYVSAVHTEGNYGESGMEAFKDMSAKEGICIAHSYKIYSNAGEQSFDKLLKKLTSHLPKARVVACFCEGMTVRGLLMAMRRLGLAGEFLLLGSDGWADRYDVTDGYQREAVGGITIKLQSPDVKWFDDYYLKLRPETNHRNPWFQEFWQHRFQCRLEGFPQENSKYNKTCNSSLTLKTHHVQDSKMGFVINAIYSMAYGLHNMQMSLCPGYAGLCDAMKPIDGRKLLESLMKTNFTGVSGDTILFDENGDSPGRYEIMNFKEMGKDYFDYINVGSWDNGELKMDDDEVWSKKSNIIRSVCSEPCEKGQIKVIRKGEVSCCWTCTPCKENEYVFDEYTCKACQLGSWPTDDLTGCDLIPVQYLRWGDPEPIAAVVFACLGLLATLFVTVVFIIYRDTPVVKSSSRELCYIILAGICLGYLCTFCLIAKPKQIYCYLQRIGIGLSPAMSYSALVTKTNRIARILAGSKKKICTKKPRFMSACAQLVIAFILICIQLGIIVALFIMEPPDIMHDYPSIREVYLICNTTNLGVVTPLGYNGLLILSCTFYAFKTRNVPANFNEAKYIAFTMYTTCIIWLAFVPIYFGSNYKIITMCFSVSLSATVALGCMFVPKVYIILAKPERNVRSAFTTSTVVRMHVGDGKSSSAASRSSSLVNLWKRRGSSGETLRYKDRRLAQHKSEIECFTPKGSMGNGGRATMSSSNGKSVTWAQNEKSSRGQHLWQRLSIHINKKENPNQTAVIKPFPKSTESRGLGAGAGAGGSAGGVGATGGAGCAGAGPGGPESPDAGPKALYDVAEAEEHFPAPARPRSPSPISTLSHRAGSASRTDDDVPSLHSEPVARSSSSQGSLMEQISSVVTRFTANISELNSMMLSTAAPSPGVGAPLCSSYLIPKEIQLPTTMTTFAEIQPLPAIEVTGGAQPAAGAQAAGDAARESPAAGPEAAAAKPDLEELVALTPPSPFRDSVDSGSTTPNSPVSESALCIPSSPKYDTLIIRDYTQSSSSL
Chain of Metabotropic glutamate receptor 5 (Rattus norvegicus, UniProt P31424) (P31424 whole entry): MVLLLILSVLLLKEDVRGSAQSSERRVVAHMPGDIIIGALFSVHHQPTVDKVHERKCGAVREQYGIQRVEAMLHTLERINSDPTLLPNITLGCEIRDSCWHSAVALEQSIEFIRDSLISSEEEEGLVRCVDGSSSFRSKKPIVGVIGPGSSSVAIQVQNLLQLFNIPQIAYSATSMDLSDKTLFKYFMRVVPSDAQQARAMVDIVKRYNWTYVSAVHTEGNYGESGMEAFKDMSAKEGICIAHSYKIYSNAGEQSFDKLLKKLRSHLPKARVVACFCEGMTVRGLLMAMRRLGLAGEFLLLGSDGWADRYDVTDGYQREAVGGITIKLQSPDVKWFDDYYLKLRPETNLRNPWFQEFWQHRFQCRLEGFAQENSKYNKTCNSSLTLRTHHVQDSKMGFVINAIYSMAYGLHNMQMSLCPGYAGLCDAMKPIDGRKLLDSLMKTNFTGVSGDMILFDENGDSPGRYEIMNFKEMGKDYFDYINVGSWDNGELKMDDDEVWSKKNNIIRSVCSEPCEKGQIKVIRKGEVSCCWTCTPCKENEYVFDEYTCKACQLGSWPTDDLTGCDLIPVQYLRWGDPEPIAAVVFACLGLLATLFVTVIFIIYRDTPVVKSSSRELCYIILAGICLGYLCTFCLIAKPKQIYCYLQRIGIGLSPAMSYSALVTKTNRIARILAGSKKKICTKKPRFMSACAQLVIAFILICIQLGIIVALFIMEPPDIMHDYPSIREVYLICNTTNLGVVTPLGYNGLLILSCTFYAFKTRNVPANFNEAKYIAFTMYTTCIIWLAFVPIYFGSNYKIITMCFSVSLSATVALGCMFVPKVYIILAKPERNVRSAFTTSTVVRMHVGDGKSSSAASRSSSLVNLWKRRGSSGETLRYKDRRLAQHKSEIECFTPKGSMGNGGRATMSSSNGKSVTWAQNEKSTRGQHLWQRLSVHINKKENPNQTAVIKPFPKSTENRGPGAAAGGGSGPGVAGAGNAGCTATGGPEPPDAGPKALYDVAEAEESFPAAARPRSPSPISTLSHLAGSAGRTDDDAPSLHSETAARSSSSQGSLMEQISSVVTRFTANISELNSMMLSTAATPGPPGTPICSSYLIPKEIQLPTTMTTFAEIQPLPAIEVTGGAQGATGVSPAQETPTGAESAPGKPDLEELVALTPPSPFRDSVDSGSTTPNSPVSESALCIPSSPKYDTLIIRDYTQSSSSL
Chain of Metabotropic glutamate receptor 5 (Rattus norvegicus) (P31424 21-1203 limits assumed): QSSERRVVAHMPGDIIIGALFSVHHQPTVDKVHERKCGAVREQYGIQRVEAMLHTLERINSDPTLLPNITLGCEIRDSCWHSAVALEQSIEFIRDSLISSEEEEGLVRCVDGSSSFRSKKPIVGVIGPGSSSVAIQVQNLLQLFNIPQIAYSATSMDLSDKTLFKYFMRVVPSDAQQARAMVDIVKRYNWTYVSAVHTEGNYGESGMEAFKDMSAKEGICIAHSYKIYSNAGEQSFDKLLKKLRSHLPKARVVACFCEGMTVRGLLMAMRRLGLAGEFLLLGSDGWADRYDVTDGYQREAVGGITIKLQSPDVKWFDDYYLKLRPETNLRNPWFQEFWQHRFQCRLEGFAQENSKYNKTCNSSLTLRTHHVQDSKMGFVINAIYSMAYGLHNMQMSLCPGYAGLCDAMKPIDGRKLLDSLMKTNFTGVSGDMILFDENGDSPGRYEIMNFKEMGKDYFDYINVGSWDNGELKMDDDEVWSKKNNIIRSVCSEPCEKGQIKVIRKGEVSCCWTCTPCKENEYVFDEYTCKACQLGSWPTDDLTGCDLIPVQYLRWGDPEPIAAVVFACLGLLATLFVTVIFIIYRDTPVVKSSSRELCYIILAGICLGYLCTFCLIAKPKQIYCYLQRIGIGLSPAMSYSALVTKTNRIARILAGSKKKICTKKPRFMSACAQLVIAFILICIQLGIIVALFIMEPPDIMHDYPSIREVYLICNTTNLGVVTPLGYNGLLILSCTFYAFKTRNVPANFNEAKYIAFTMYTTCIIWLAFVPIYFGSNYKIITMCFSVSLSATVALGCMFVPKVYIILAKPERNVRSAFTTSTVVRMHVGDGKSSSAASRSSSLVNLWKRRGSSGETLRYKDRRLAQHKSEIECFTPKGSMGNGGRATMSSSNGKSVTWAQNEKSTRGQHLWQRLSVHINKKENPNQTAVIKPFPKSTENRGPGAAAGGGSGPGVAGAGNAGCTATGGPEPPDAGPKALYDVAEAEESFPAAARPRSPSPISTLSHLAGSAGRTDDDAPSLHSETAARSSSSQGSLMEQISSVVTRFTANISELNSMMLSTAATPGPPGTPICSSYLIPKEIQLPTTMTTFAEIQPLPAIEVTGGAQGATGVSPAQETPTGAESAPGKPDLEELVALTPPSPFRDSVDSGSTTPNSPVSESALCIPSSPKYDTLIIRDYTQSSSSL

| CLint (Liver [1]) [mL/min/g] | Ki [2] [nM] | CLint (Liver [3]) [mL/min/g] | inhibition [4] [%] | concentration (Plasma [5]) [nM] | IC50 [7] [nM] | concentration (Plasma [10]) [nM] | concentration at 0.75 h [13] [nM] | SMILES | minimal effective dose (Rattus norvegicus [6]) [mg/kg] | minimal effective dose (Rattus norvegicus [8]) [mg/kg] | Activity (Rattus norvegicus [9]) | TI (Rattus norvegicus [11]) | TI (Rattus norvegicus [12]) |
| --- | --- | --- | --- | --- | --- | --- | --- | --- | --- | --- | --- | --- | --- |
| 1.23 to 1.25 | 38.6 | 0.89 | 91.6 |  |  |  |  | O=S(=O)(c1ccc(F)cc1)c1cnc2cc(F)ccc2c1-c1ccc(Cl)cc1 |  |  |  |  |  |
| 0.01 | 18 | 0.93 |  | 206 | 25 |  |  | O=S(=O)(c1cc(F)cc(F)c1)c1cnc2cc(F)ccc2c1-c1ccc(F)cc1 | > 10 | > 30 |  |  |  |
| 0.28 | 16 | 0.06 | 91.5 |  |  |  |  | O=S(=O)(c1ccc(F)cc1)c1cnc2c(F)cccc2c1-c1ccc(Cl)cc1 |  |  |  |  |  |
| 0.39 | 6.5 | 0.7 |  |  | 20 | 1280 | 208 | N#Cc1cccc(S(=O)(=O)c2cnc3cc(F)ccc3c2-c2ccc(F)cc2)c1 | 3 to 10 | 10 | Toxic | <=8.4 | 10 |
| 0.12 | 180 | 0.4 | 76.3 |  |  |  |  | O=S(=O)(c1ccc(F)cc1)c1cnc2ccc(F)cc2c1-c1ccc(Cl)cc1 |  |  |  |  |  |
| 0.13 | 30.3 | 0.77 |  |  | 94 |  | 377 | O=S(=O)(c1cc(Cl)cc(Cl)c1)c1cnc2cc(F)ccc2c1-c1ccc(Cl)cc1 |  | 30 |  |  |  |
| 0.21 | 110 | 0.01 | 92.8 |  |  |  |  | O=S(=O)(c1ccc(F)cc1)c1cnc2cc(Cl)ccc2c1-c1ccc(Cl)cc1 |  |  |  |  |  |
| 1.01 | 6.8 | 1.06 |  |  | 25 |  | 119 | O=S(=O)(c1cc(Cl)cc(Cl)c1)c1cnc2c(F)cccc2c1-c1ccc(F)cc1 |  | 30 |  |  |  |
| 0.44 | 19.1 | 0.67 |  | 247 | 43 |  |  | O=S(=O)(c1ccc(F)c(F)c1)c1cnc2cc(F)ccc2c1-c1ccc(F)cc1 |  | > 30 |  |  |  |
| 0.01 | 71.2 | 0.01 | 83.6 |  |  |  |  | O=S(=O)(c1ccc(F)cc1)c1cnc2c(F)c(Cl)ccc2c1-c1ccc(Cl)cc1 |  |  |  |  |  |
| 0.01 |  | 0.34 | 43.7 |  |  |  |  | O=S(=O)(c1ccc(F)cc1)c1cnc2cc(F)c(Cl)cc2c1-c1ccc(Cl)cc1 |  |  |  |  |  |
| 0.69 | 5.2 | 0.89 |  |  | 21 | 968 | 71 | O=S(=O)(c1ccc(F)c(Cl)c1)c1cnc2cc(F)ccc2c1-c1ccc(F)cc1 | 3 | 10 | Toxic | <=9.1 | <=10 |
| 0.69 | 13.3 | 0.63 |  |  | 12 |  | 151 | O=S(=O)(c1cc(F)cc(F)c1)c1cnc2c(F)cccc2c1-c1ccc(F)cc1 |  | 30 |  |  |  |
